For assay [1], the system named is Ferriprotoporphyrin IX. In words: Inhibition of ferriprotoporphyrin 9 biomineralization. It is filed as functional. The essentials: (§1)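 β-Hematin formation: hemin chloride (0.5 mg/mL in DMSO) with 0.5 M sodium acetate pH 4.4 and drug dilutions, 37 °C for 18–24 h. Pellet washed with DMSO, dissolved in 0.1 N NaOH, A405 read. Percent inhibition relative to solvent control. IC₅₀ derived, or percent inhibition at 1 mg/mL (highest concentration) given when no IC₅₀.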

Assay [2] concerns Plasmodium berghei (ANKA). In words: Antiplasmodial activity against parasitemia in Plasmodium berghei ANKA infected NMRI mice (Mus musculus) at 5 mg/kg intraperitoneal dose after 4 days.
For assay [3], the system named is Plasmodium berghei (ANKA). In words: Antiplasmodial activity as survival against Plasmodium berghei ANKA infection in NMRI mice (Mus musculus) at 10 mg/kg intraperitoneal dose for 4 days.
In assay [4] the test system is Plasmodium berghei (ANKA). Kind of assay: Antiplasmodial activity against parasitemia in Plasmodium berghei ANKA infected NMRI mice (Mus musculus) at 10 mg/kg intraperitoneal dose after 4 days.
Assay [5] relates to Plasmodium berghei (ANKA). Kind of assay: Antiplasmodial activity as survival against Plasmodium berghei ANKA infection in NMRI mice (Mus musculus) assessed at 5 mg/kg intraperitoneal dose for 4 days.
The subject of assay [6] is Trypanosoma brucei rhodesiense. Kind of assay: Antitrypanosomal activity against Trypanosoma brucei rhodesiense STIB900. It counts as functional, organism-based. The essentials:
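Bloodstream forms (10⁴ per well) in MEM with 15% heat-inactivated horse serum, 25 mM HEPES, 2-mercaptoethanol, hypoxanthine. 3-fold serial dilutions from 90 to 0.123 µg/mL, in duplicate. Incubation 72 h at 37 °C, 5% CO₂. Resazurin then added for 2–4 h more. Fluorescence read at ex 536 / em 588 nm.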

The subject of the next assay is Plasmodium falciparum. In words: Antiplasmodial activity against Plasmodium falciparum K1 in [3H]hypoxanthine incorporation assay. It is filed as functional, organism-based. As to conditions: K1, 72 h. The essentials: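 K1 erythrocytic stages in RPMI 1640 without hypoxanthine with AlbuMax, human A⁺ red cells at 2.5% hematocrit, 0.3% parasitemia. Compounds taken from 10 mg/mL DMSO stock, tested as serial doubling dilutions at 37 °C in 4% CO₂/3% O₂/93% N₂. After 48 h, ³H-hypoxanthine (0.5 µCi) added for 24 h more; incorporation by scintillation counting. IC₅₀ from sigmoidal curves.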

For another assay, the system named is L6. Kind of assay: Cytotoxicity against rat L6 cells. It counts as cell-based.
The nature of assay [7]: Selectivity index, ratio of IC50 for rat L6 cells to IC50 for Trypanosoma brucei rhodesiense STIB900. It counts as functional. The essentials: (§2)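 Ratio of the IC₅₀ on L-6 rat skeletal myoblasts to the parasite IC₅₀. Cytotoxicity measured in RPMI 1640 with L-glutamine and 10% FBS, serial dilutions 90 to 0.123 µg/mL, duplicate. After 72 h, Alamar blue (resazurin) added for 2 h. Fluorescence read at ex 536 / em 588 nm.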

Assay [8] in a line: Selectivity index, ratio of IC50 for rat L6 cells to IC50 for Plasmodium falciparum K1. It is filed as functional. In a few lines:
as §2

Assay [9] is described as follows: Binding affinity for DNA assessed as thermal melting temperature. The essentials:
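Thermal melting of poly(dA)·poly(dT): DNA at 40 µM base with compound at 12 µM (ratio 0.3) in MES 0.01 M / EDTA 0.001 M buffer, pH 6.25. A260 followed from 20 to 95 °C at 0.5 °C/min. Value is ΔTm.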

Assay [10] deals with Ferriprotoporphyrin IX. Kind of assay: Inhibition of ferriprotoporphyrin 9 biomineralization at 1 mg/ml. It is filed as functional. In a few lines: as §1
The subject of assay [11] is Plasmodium berghei (ANKA). In words: Antiplasmodial activity as survival against Plasmodium berghei ANKA infection in NMRI mice (Mus musculus) at 20 mg/kg intraperitoneal dose for 4 days.
Assay [12] has as its system Plasmodium berghei (ANKA). Kind of assay: Antiplasmodial activity against parasitemia in Plasmodium berghei ANKA infected NMRI mice (Mus musculus) at 20 mg/kg intraperitoneal dose after 4 days.
For assay [13], the system named is Plasmodium berghei. In words: Antiplasmodial activity as survival against Plasmodium berghei ANKA infection in NMRI mice (Mus musculus) at 30 mg/kg intraperitoneal dose for 4 days.
For assay [14], the system named is Plasmodium berghei. Kind of assay: Antiplasmodial activity against parasitemia in Plasmodium berghei ANKA infected NMRI mice (Mus musculus) at 30 mg/kg intraperitoneal dose after 4 days.
The subject of assay [15] is Plasmodium berghei. In words: Antiplasmodial activity as survival against Plasmodium berghei ANKA infection in NMRI mice (Mus musculus) at 50 mg/kg intraperitoneal dose for 4 days.
The subject of assay [16] is Plasmodium berghei. Kind of assay: Antiplasmodial activity against Plasmodium berghei ANKA infected NMRI mice (Mus musculus) as reduced parasitemia at 50 mg/kg intraperitoneal dose after 4 days. More on the design: scale not given: the % may be the effect or the level left.

Results on seven compounds are retold here after ChEMBL document CHEMBL1141653, “New bis(2-aminoimidazoline) and bisguanidine DNA minor groove binders with potent in vivo antitrypanosomal and antiplasmodial activity” (J Med Chem, 2008).

The IC50 is the midpoint of a concentration-inhibition curve. In turn, `CCN(CC)CCCC(C)Nc1ccnc2cc(Cl)ccc12` (stereo not drawn) [CHLOROQUINE] yielded an IC50 in the assay on Ferriprotoporphyrin IX [1] of 17900 nM. In addition, the Activity in [2] and in assay [4] was 99.6% throughout. For the same compound, the figures for the Survival in assay [3] and in assay [5] were 20 days and 9 days, respectively.

A word on the ΔTm: it is the shift of the melting midpoint relative to a reference. A word on the inhibition: it is the percentage by which the read-out fell short of the control. Regarding `N=C(N)Nc1ccc(N2CCN(c3ccc(NC(=N)N)cc3)CC2)cc1`, the IC50 is 270 nM in [6], 15.2 nM with Plasmodium falciparum and 46400 nM in the assay with L6. Further, the “Ratio IC50” value in assay [7] came to 172; in assay [8] it was 3053. Also, the ΔTm in [9] is 27.8 °C. Further, in the assay with Ferriprotoporphyrin IX [10], the inhibition is 0%. In assay [11], the Survival was found to be 7 days. The Activity in assay [12] came out at 42.48%.

Regarding `c1cc(Nc2ccc(NC3=NCCN3)cc2)ccc1NC1=NCCN1`, the IC50 in assay [6] worked out at 69 nM; in the assay with Plasmodium falciparum, 8.8 nM; in the assay with L6, 212000 nM; in the assay on Ferriprotoporphyrin IX [1], 429000 nM. Also, the entries for the “Ratio IC50” value in assay [7] and in assay [8] were 3072 and 24000, respectively. For the same compound, in assay [9], the ΔTm came to 38.5 °C. Moreover, the Survival in [11] came to 7 days. In addition, in [12], the Activity was 65.51%.

In the case of `c1cc(NC2=NCCN2)ccc1Cc1ccc(NC2=NCCN2)cc1`, the IC50 in assay [6] was 897 nM; in the assay with Plasmodium falciparum it was 15.7 nM; with L6, 63600 nM. Moreover, the “Ratio IC50” value in assay [7] turned out to be 71; in [8], 4051. In [9], the ΔTm stood at 18.8 °C. In addition, in [11], the Survival came out at 6.7 days. In [12], this compound gave an Activity of 8.9%.

As for `c1cc(N2CCN(c3ccc(NC4=NCCN4)cc3)CC2)ccc1NC1=NCCN1`, the IC50 was 118 nM in [6], 12.3 nM with Plasmodium falciparum, 104000 nM with L6 and 128000 nM with Ferriprotoporphyrin IX [1]. Further, the “Ratio IC50” value worked out at 881 in [7] and 8455 in assay [8]. In addition, the ΔTm in assay [9] was found to be 38.8 °C. Moreover, in assay [11], the Survival amounted to 7 days. This compound yielded an Activity in assay [12] of 0%.

As to `c1cc(Oc2ccc(NC3=NCCN3)cc2)ccc1NC1=NCCN1`, the IC50 turned out to be 467 nM in [6], 38 nM with Plasmodium falciparum and 41000 nM in the assay with L6. The “Ratio IC50” value was 88 in assay [7] and 1079 in assay [8]. Further, the ΔTm in assay [9] is 27.1 °C. In the assay with Ferriprotoporphyrin IX [10], the inhibition came to 0%. Besides, the Survival with Plasmodium berghei [13] came out at 7 days. In the assay on Plasmodium berghei [14], the Activity was found to be 44.1%.

As for `c1cc(Sc2ccc(NC3=NCCN3)cc2)ccc1NC1=NCCN1`, the IC50 in assay [6] stood at 386 nM; in the assay on Plasmodium falciparum it was 25 nM; with L6, 23300 nM; with Ferriprotoporphyrin IX [1] it was 952000 nM. Also, the “Ratio IC50” value was determined as 60 in [7] and 932 in assay [8]. In addition, the ΔTm in assay [9] came out at 24.1 °C. Besides, the Survival in the assay on Plasmodium berghei [15] stood at 11.3 days. The same compound yielded an Activity in the assay with Plasmodium berghei [16] of 97.5%.
